# From ChEMBL document CHEMBL3085641, “Development of thiophenic analogues of benzothiadiazine dioxides as new powerful potentiators of 2-amino-3-(3-hydroxy-5-methylisoxazol-4-yl)propionic acid (AMPA) receptors” (J Med Chem, 2013)
# Active and inactive are the calls of the source. No cut-off for these calls is given here.
# Assays:
# Mus musculus [1] = test: Cognitive enhancing effect in CD-1 mouse assessed as recognition of familiar object at 0.3 to 1 mg/kg, po after 1 hr by object recognition test; type: functional, organism-based
# Procedure, shortened: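 Three-session object recognition test in CD1 mice, with a 24 h interval between sessions. Dosing was oral, 1 h before each session. Read-out was a discrimination index: exploration time of the new object minus that of the familiar object in the last session. n = 13; one-way ANOVA versus control.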
# Rattus norvegicus [2] = organism: Rattus norvegicus; test: Positive allosteric modulation of AMPA receptor in Wistar rat hippocampus assessed as potentiation of (S)-AMPA-induced [3H]-NA release at 300 uM relative to (S)-AMPA
# Procedure, shortened: (§1)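 Transverse hippocampal slices (300 μm) were loaded with [3H]noradrenaline ([…]) for 30 min at 37 °C, rinsed, then superfused with Krebs buffer, (S)-AMPA, or (S)-AMPA plus compound. Superfusate was collected in 5 min fractions and counted by scintillation. Fractional release was normalized to total radioactivity in all fractions plus tissue. Compound alone was compared with basal DMSO release, and co-application with (S)-AMPA alone (100%).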
# Rattus norvegicus [3] = organism: Rattus norvegicus; test: Agonist activity at AMPA receptor in Wistar rat hippocampus assessed as [3H]-NA release at 300 uM relative to control; procedure, shortened: as §1
# Rattus norvegicus [4] = test: Positive allosteric modulation of AMPA receptor in Wistar rat dentate gyrus assessed as increase in field excitatory postsynaptic potential amplitude at 30 mg/kg, ip after 1 hr; type: functional, organism-based; design: dose 30 mg/kg
# Procedure, shortened: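 Anesthetized Wistar rats received 30 mg/kg ip. EPSfPs were recorded in the hippocampal dentate gyrus, with amplitude averaged over four stimuli. Values were normalized to the mean response during the 1 h baseline before injection (100%). One hour after injection, LTP was induced by tetanic stimulation and EPSfPs were followed for 3 h.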
# Mus musculus [5] = test: Toxicity in mouse assessed as hypothermia at 30 mg/kg, po after 30 mins; type: organism-based; design: dose 30 mg/kg, route oral; conditions: in vivo, 0.5 h
# Procedure, shortened: (§2)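 Irwin test in mice: a single oral dose of 30 mg/kg, five animals per compound. Behavioural and physiological changes were recorded, including body temperature at 30 min post-dose.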
# Rattus norvegicus [6] = organism: Rattus norvegicus; test: Positive allosteric modulation of AMPA receptor in rat hippocampal CA1 region assessed as potentiation of AMPA-induced excitatory postsynaptic field potential half-width in CA1 region at 10 uM relative to basal value; type: tissue-based; conditions: Hippocampus
# Procedure, shortened: (§3)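 Rat hippocampal slices were perfused with medium containing 1.2 mM Mg2+. EPSfPs were evoked in CA1 by Schaffer collateral stimulation, with compound at 10 μM. Area, amplitude and half-width were each normalized to the pre-application value (100%); n = 3.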
# Rattus norvegicus [7] = organism: Rattus norvegicus; test: Positive allosteric modulation of AMPA receptor in rat hippocampal CA1 region assessed as potentiation of AMPA-induced excitatory postsynaptic field potential amplitude in CA1 region at 10 uM relative to basal value; type: tissue-based; conditions: Hippocampus; procedure, shortened: as §3
# Rattus norvegicus [8] = organism: Rattus norvegicus; test: Positive allosteric modulation of AMPA receptor in rat hippocampal CA1 region assessed as potentiation of AMPA-induced excitatory postsynaptic field potential area in CA1 region at 10 uM relative to basal value; type: tissue-based; conditions: Hippocampus; procedure, shortened: as §3
# Rattus norvegicus [9] = organism: Rattus norvegicus; test: Positive allosteric modulation of rat brain AMPA receptor assessed as potentiation of 2 fold of (S)-AMPA-induced current amplitude by FlipR method
# Procedure, shortened: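 Primary neuron cultures from rat embryonic cortex were stimulated with 300 μM AMPA. Membrane depolarization was read with a fluorescent membrane-potential dye in an imaging plate reader. Reported value is the drug concentration doubling the AMPA-induced fluorescence; n = 3, mean ± SEM (some n = 2).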
# Rattus norvegicus [10] = organism: Rattus norvegicus; test: Positive allosteric modulation of rat cortex AMPA receptor expressed in Xenopus laevis oocytes assessed as potentiation of (S)-AMPA-induced current amplitude at 10 uM by voltage clamp technique relative to (S)-AMPA; type: cell-based
# Procedure, shortened: (§4)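 Two-electrode voltage clamp at room temperature on Xenopus laevis oocytes expressing rat cortex poly(A+) mRNA, using 10 μM (S)-AMPA. Oocytes were pre-screened with 100 μM S22286, applied 45 s before, 30 s during and 30 s after AMPA; those with under 130-fold potentiation were excluded. Read-outs were drug concentrations for 2-fold or 5-fold current increase, EC50, and maximal effect as % of the AMPA current; n ≥ 3.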
# [11] = Positive allosteric modulation of rat cortex AMPA receptor expressed in Xenopus laevis oocytes assessed as potentiation of (S)-AMPA-induced current amplitude by voltage clamp technique; type: cell-based; procedure, shortened: as §4
# Rattus norvegicus [12] = organism: Rattus norvegicus; test: Positive allosteric modulation of rat cortex AMPA receptor expressed in Xenopus laevis oocytes assessed as concentration required to 5 fold potentiation of (S)-AMPA-induced current amplitude by voltage clamp technique; type: cell-based; procedure, shortened: as §4
# Rattus norvegicus [13] = organism: Rattus norvegicus; test: Positive allosteric modulation of rat cortex AMPA receptor expressed in Xenopus laevis oocytes assessed as concentration required to 2 fold potentiation of (S)-AMPA-induced current amplitude by voltage clamp technique; type: cell-based; procedure, shortened: as §4
# Rattus norvegicus [14] = test: Positive allosteric modulation of AMPA receptor in Wistar rat dentate gyrus assessed as increase in tetanus-induced field excitatory postsynaptic potential amplitude at 30 mg/kg, ip administered 1 hr prior to tetanus challenge measured after 3 hrs relative to vehicle-treated control; type: functional, organism-based; design: dose 30 mg/kg
# Procedure, shortened: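 Anaesthetised Wistar rats, 30 mg/kg ip. Field EPSPs recorded in hippocampal dentate gyrus, each amplitude the average of four stimuli. Values normalised to the mean of the 1 h baseline before injection, taken as 100%. LTP induced by tetanic stimulation 1 h after injection, then EPSPs followed for 3 h.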
# Mus musculus [15] = test: Toxicity in mouse assessed as hypothermia at 30 mg/kg, po; type: organism-based; design: dose 30 mg/kg, route oral; conditions: in vivo; procedure, shortened: as §2
# Mus musculus [16] = test: Acute toxicity in mouse assessed as convulsion followed by apathy at 30 mg/kg, po; type: organism-based; design: dose 30 mg/kg, route oral; conditions: in vivo
# Procedure, shortened: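 Irwin screen for acute neurotoxicity in mice: single oral dose of 30 mg/kg, then behavioural and physiological state recorded (convulsions, apathy, body temperature). Five animals per compound.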
# Mus musculus [17] = test: Toxicity in mouse assessed as reduction in body temperature at 30 mg/kg, ip; type: organism-based; design: dose 30 mg/kg, route intraperitoneal; conditions: in vivo
SMILES,Activity (Rattus norvegicus [9]) [µM],Emax (Rattus norvegicus [10]) [%],Activity (Rattus norvegicus [13]) [µM],also measured
CCN1CNS(=O)(=O)c2cc(Cl)sc21,10.4,2830,4.4,Activity (Mus musculus [1]): Active; Activity (Rattus norvegicus [2]): 281%; Activity (Rattus norvegicus [3]): 34%; Activity (Rattus norvegicus [4]): Active; Activity (Mus musculus [5]): Non-toxic; Activity (Rattus norvegicus [6]): 11.7%; Activity (Rattus norvegicus [7]): 3.7%; Activity (Rattus norvegicus [8]): 18.3%; EC50 [11]: 11 µM; Activity (Rattus norvegicus [12]): 24 µM; Activity (Rattus norvegicus [14]): Active
CN1C=NS(=O)(=O)c2c(Cl)sc(Cl)c21,–,> 413,81,–
O=S1(=O)N=CNc2c(Cl)sc(Cl)c21,–,–,> 100,–
O=S1(=O)N=CN(CCCF)c2cc(Cl)sc21,100,107,> 300,–
CCN1C=NS(=O)(=O)c2c(Cl)sc(Cl)c21,–,> 1000,42,–
O=S1(=O)NCN(CC(F)F)c2cc(Cl)sc21,2.9,2560,1.6,Activity (Rattus norvegicus [6]): 14.3%; Activity (Rattus norvegicus [7]): 15.3%; Activity (Rattus norvegicus [8]): 22.7%; Activity (Mus musculus [15]): 60%
CCCN1CNS(=O)(=O)c2c(Cl)sc(Cl)c21,> 100,> 126,> 300,–
O=S1(=O)N=CN(CF)c2cc(Cl)sc21,> 100,–,–,–
CCN1C=NS(=O)(=O)c2cc(Cl)sc21,> 100,–,–,–
CN1C=NS(=O)(=O)c2sc(Cl)cc21,> 100,–,> 166,–
O=S1(=O)NCNc2cc(Cl)sc21,> 100,253,216,–
O=S1(=O)NCN(CCF)c2cc(Cl)sc21,3.32,5600,2,Activity (Rattus norvegicus [7]): 33.7%; Activity (Rattus norvegicus [8]): 9.3%; Activity (Mus musculus [16]): Toxic
O=S1(=O)NCN(CCCF)c2cc(Cl)sc21,> 45.7,> 3780,12,–
CN1CNS(=O)(=O)c2c(Cl)sc(Cl)c21,–,2920,5.4,–
O=S1(=O)N=CN(CC(F)F)c2cc(Cl)sc21,100,–,–,–
O=S1(=O)N=CN(CC(F)F)c2c(Cl)sc(Cl)c21,> 100,–,–,–
O=S1(=O)N=CN(CCF)c2c(Cl)sc(Cl)c21,20.3,> 2330,26.5,–
CCCN1CNS(=O)(=O)c2sc(Cl)cc21,25.1,2090,15,–
CCN1C=NS(=O)(=O)c2sc(Cl)cc21,> 100,> 175,172,–
CN1CNS(=O)(=O)c2sc(Cl)cc21,–,> 462,36,–
CCN1CNS(=O)(=O)c2c(Cl)sc(Cl)c21,> 55,> 955,71,–
CC(C)N1CNS(=O)(=O)c2sc(Cl)cc21,9.55,217,4.2,–
CC(C)N1C=NS(=O)(=O)c2sc(Cl)cc21,> 100,> 277,> 100,–
O=S1(=O)N=CN(CCF)c2cc(Cl)sc21,> 100,204,> 300,–
O=S1(=O)NCN(CCF)c2c(Cl)sc(Cl)c21,> 100,> 485,113,–
O=S1(=O)NCNc2c(Cl)sc(Cl)c21,> 100,> 973,72,–
CCN1CNS(=O)(=O)c2sc(Cl)cc21,–,2270,3.6,EC50 [11]: 9.2 µM; Activity (Rattus norvegicus [12]): 18.5 µM
CCCN1C=NS(=O)(=O)c2sc(Cl)cc21,> 100,2070,–,T (Mus musculus [17]): 4.6 °C
CCCN1C=NS(=O)(=O)c2c(Cl)sc(Cl)c21,> 100,–,–,–
O=S1(=O)NCN(CC(F)F)c2c(Cl)sc(Cl)c21,> 100,> 227,235,–
